Experimental data taken from ChEMBL document CHEMBL3091324, “The optimization of aminooxadiazoles as orally active inhibitors of Cdc7” (Bioorg Med Chem Lett, 2013).
≈ marks a conversion by molar mass, not a printed value.

What was measured:
[1] = tested on: Mus musculus; assay: In vivo inhibition of Cdc7 in tumor of NCR/nude mouse xenografted with human HCT116 cells assessed as remaining Ser53 phosphorylated MCM2 level at 100 mg/kg, po measured at 16 hrs relative to control; format: functional, HCT-116
Summary of the method: (§1)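 Female NCR/nude mice (n = 3 per group) given single oral dose of 100 mg/kg; pMCM2 levels measured at 6 and 16 h, expressed as % remaining versus vehicle control group; significance by one-way ANOVA with Dunnett's test.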

[2] = tested on: Mus musculus; assay: In vivo inhibition of Cdc7 in tumor of NCR/nude mouse xenografted with human HCT116 cells assessed as remaining Ser53 phosphorylated MCM2 level at 100 mg/kg, po measured at 6 hrs relative to control; format: functional, HCT-116; summary of the method: as §1
[3] = tested on: HCT-116; assay: Cytotoxicity against human HCT116 cells assessed as cell viability after days by CellTiterGlo assay; format: functional, cell-based
Summary of the method: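 HCT-116 cells exposed to compound for 4 d; cell viability IC50 determined.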

[4] = Oral bioavailability rat in 5 mg/kg; format: ADME, organism-based; details: in vivo
[5] = Volume of distribution at steady state in rat at 1 mg/kg, iv and 5 mg/kg, po; format: ADME, organism-based; details: in vivo, read-out: Vdss
[6] = Mean residence time in rat at 1 mg/kg, iv and 5 mg/kg, po; format: ADME, organism-based; details: in vivo
[7] = Clearance in rat at 1 mg/kg, iv and 5 mg/kg, po; format: ADME, organism-based; details: in vivo
[8] = Solubility of the compound in simulated intestinal fluid; format: ADME
[9] = Intrinsic clearance in human liver microsomes; format: ADME; details: read-out: CLH
[10] = molecular target: CDK9/cyclin T1 (Homo sapiens, UniProt P50750); assay: Inhibition of CDK9/cyclin T1 (unknown origin) using 4eBP1 ULight peptide as substrate by HTRF assay; format: protein-complex assay
[11] = molecular target: Cyclin-dependent kinase 1/cyclin B1 (Homo sapiens, UniProt P06493); assay: Inhibition of CDK1/cyclin B (unknown origin) by HTRF assay; format: protein-complex assay
[12] = molecular target: Cyclin-dependent kinase 2/cyclin E1 (Homo sapiens, UniProt P24941); assay: Inhibition of CDK2/cyclin E (unknown origin) using ULight peptide as substrate by HTRF assay; format: protein-complex assay
[13] = Intrinsic clearance in rat liver microsomes; format: ADME; details: read-out: CLH
[14] = molecular target: Cell division cycle 7-related protein kinase (Homo sapiens, UniProt O00311); assay: Inhibition of Cdc7-mediated MCM2 phosphorylation at Ser53 in human HCT116 cells after 14 hrs by immunostaining assay; format: cell-based, HCT-116
[15] = molecular target: CDC7/DBF4 (Cell division cycle 7-related protein kinase/Activator of S phase kinase) (Homo sapiens, UniProt O00311); assay: Inhibition of Cdc7/Dbf4 (unknown origin)-mediated MCM2 phosphorylation at Ser53 by protein A amplified luminescent proximity homogeneous assay; format: protein-complex assay
[16] = tested on: Mus musculus; assay: In vivo inhibition of Cdc7-mediated MCM2 phosphorylation at Ser53 in tumor of NCR/nude mouse xenografted with human HCT116 cells at 100 mg/kg, po; format: functional, organism-based; design: dose 100 mg/kg; details: HCT-116, TDE = time-dependent effect; summary of the method: as §1
[17] = tested on: Plasma; assay: Unbound plasma concentration in NCR/nude mouse xenografted with human HCT116 cells at 100 mg/kg, po measured at 16 hrs by LC-MS analysis; format: ADME, organism-based, HCT-116; design: dose 100 mg/kg, route oral; details: in vivo
Summary of the method: (§2)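 Female NCR/nude mice (n = 3) dosed orally at 100 mg/kg; plasma sampled at 6 and 16 h; unbound concentration calculated from total plasma concentration and percent free fraction in mouse plasma.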

[18] = tested on: Plasma; assay: Unbound plasma concentration in NCR/nude mouse xenografted with human HCT116 cells at 100 mg/kg, po measured at 6 hrs by LC-MS analysis; format: ADME, organism-based, HCT-116; design: dose 100 mg/kg, route oral; details: in vivo; summary of the method: as §2
[19] = Oral bioavailability rat in 2 mg/kg; format: ADME, organism-based; details: in vivo
[20] = Volume of distribution at steady state in rat at 2 mg/kg, iv and 2 mg/kg, po; format: ADME, organism-based; details: in vivo, read-out: Vdss
[21] = Mean residence time in rat at 2 mg/kg, iv and 2 mg/kg, po; format: ADME, organism-based; details: in vivo
[22] = Clearance in rat at 2 mg/kg, iv and 2 mg/kg, po; format: ADME, organism-based; details: in vivo
[23] = Volume of distribution at steady state in rat at 2 mg/kg, iv and 5 mg/kg, po; format: ADME, organism-based; details: in vivo, read-out: Vdss
[24] = Mean residence time in rat at 2 mg/kg, iv and 5 mg/kg, po; format: ADME, organism-based; details: in vivo
[25] = Clearance in rat at 2 mg/kg, iv and 5 mg/kg, po; format: ADME, organism-based; details: in vivo
[26] = species on record: Homo sapiens; assay: Selectivity ratio of IC50 for CDK2/cyclin E (unknown origin) to IC50 for Cdc7/Dbf4 (unknown origin)

Cell division cycle 7-related protein kinase, sequence (O00311 whole entry): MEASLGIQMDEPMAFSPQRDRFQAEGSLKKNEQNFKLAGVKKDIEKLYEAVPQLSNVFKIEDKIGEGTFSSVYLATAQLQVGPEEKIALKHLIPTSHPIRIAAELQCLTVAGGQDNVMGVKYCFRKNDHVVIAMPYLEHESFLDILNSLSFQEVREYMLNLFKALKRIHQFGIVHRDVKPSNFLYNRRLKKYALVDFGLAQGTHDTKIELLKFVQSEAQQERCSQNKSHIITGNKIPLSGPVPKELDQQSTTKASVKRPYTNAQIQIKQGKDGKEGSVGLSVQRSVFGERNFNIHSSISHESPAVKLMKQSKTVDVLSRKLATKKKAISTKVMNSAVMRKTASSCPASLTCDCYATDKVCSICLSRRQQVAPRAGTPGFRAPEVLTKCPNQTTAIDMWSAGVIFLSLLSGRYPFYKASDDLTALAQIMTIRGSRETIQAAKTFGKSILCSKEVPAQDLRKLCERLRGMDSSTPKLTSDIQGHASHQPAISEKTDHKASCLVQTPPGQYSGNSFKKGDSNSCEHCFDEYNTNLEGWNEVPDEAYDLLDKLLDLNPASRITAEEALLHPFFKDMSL
CDK9/cyclin T1, sequence (O60563 whole entry): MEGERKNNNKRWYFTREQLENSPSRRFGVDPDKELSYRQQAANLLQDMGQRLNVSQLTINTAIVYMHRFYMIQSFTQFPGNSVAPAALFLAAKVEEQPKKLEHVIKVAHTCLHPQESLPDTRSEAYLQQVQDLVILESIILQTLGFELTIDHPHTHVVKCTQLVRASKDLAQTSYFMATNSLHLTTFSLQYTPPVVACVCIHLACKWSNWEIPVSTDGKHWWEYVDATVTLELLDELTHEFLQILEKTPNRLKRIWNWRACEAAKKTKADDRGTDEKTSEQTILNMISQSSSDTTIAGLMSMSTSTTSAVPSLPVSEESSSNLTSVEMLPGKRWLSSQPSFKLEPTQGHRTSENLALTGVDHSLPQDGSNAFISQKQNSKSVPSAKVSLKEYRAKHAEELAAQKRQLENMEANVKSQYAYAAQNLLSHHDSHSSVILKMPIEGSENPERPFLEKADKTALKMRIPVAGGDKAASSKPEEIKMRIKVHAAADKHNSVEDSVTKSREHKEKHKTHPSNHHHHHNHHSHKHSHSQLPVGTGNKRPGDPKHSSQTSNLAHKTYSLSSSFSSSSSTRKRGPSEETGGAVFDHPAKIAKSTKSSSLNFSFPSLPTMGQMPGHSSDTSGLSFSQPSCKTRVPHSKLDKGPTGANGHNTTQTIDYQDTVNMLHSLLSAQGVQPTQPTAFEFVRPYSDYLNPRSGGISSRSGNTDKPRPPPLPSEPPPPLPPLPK
CDK9/cyclin T1, sequence (P50750 whole entry): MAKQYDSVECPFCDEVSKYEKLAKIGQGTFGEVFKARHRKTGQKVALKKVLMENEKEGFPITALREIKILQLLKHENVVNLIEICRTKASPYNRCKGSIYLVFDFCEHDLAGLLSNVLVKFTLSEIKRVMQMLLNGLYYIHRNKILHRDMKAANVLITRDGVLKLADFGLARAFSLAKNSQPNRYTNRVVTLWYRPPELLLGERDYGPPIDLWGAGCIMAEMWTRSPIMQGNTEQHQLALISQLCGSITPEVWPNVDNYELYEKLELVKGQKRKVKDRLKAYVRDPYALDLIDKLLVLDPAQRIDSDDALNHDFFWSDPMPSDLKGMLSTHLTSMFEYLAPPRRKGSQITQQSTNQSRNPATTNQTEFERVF
Cyclin-dependent kinase 1/cyclin B1, sequence (P06493 whole entry): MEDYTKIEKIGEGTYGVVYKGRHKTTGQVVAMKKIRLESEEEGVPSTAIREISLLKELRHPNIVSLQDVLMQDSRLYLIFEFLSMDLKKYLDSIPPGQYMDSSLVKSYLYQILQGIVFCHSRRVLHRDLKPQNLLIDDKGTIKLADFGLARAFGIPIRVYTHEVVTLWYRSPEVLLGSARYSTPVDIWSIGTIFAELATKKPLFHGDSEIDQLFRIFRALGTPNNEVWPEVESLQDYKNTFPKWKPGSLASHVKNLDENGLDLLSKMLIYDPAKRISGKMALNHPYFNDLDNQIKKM
Cyclin-dependent kinase 1/cyclin B1, sequence (P14635 whole entry, further chain): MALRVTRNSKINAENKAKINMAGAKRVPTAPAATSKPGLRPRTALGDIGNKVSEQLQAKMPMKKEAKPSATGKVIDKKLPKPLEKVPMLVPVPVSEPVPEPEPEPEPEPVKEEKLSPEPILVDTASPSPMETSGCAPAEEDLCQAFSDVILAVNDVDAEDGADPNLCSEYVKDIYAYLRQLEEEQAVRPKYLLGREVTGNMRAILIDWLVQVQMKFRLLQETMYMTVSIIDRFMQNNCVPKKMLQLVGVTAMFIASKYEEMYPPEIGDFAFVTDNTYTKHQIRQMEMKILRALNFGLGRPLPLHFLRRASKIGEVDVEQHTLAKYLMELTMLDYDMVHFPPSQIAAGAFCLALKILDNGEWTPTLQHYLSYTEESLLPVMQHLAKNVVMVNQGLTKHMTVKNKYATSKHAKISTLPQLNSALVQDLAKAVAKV
CDC7/DBF4 (Cell division cycle 7-related protein kinase/Activator of S phase kinase), sequence (Q9UBU7 whole entry): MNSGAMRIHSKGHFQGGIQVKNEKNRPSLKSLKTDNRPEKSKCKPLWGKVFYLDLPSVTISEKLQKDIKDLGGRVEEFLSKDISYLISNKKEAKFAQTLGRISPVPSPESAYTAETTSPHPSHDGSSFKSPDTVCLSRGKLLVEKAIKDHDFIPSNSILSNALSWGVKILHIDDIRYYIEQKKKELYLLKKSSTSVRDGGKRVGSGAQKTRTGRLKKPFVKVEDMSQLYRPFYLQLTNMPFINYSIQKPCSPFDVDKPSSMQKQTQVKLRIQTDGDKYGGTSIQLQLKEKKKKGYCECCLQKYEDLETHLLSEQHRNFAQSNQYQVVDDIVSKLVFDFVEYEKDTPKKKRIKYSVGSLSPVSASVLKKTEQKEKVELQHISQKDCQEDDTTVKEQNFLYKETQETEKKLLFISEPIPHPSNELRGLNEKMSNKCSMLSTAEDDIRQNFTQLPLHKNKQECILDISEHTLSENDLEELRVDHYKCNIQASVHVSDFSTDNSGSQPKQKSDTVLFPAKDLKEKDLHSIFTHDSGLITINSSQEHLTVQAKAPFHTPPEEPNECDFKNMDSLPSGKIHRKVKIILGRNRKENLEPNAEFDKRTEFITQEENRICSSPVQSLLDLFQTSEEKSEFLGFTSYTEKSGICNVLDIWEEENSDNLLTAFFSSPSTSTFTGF
CDC7/DBF4 (Cell division cycle 7-related protein kinase/Activator of S phase kinase), sequence (O00311 whole entry): as the sequence (O00311 whole entry) above

Compound | solubility [8] | microsomal CLint [9] | IC50 [10] | IC50 [11] | IC50 [12] | microsomal CLint [13] | IC50 [14] | IC50 [15] | Cp(f) [17] | Cp(f) [18] | Remaining Ser53 phospho-MCM2 vs control [1] | Remaining phospho-MCM2 (% of control) [2] | IC50 [3] | other results
Fc1cnc2[nH]cc(-c3nnc(N[C@@H](c4cccnc4F)C4CC4)o3)c2c1 | 160 µg/mL (≈ 434 µM) | < 14 µL/min/mg | 460 nM | 6600 nM | 670 nM | 20 µL/min/mg | 32 nM | 1.1 nM | 300 nM | 610 nM | 30% | 46% | 2400 nM | bioavailability [4]: 50%; Vd [5]: 3.3 L/kg; MRT [6]: 1.9 h; clearance [7]: 28.3 mL/min/kg; Activity [16]: tde
c1ccc(CNc2nnc(-c3ccc4[nH]ncc4c3)o2)cc1 |  | 98 µL/min/mg |  |  | 170 nM | 402 µL/min/mg | 730 nM | 20 nM |  |  |  |  |  | 
Fc1ccccc1[C@H](Nc1nnc(-c2c[nH]c3ncccc23)o1)C1CC1 | 5 µg/mL (≈ 14.3 µM) | 59 µL/min/mg | 31 nM | 1600 nM | 240 nM | 63 µL/min/mg | 20 nM | 0.85 nM | 60 nM | 150 nM | 46% | 38% | 880 nM | bioavailability [4]: 35%; Vd [23]: 5.3 L/kg; MRT [24]: 2.7 h; clearance [25]: 33.3 mL/min/kg
c1ccc(CNc2nnc(-c3c[nH]c4ncccc34)o2)nc1 |  | < 14 µL/min/mg |  |  | 2500 nM | 14 µL/min/mg | 13000 nM | 170 nM |  |  |  |  |  | 
O=c1[nH]c2ccc(-c3nnc(NCc4ccccc4)o3)cc2o1 |  | 69 µL/min/mg |  |  | 47000 nM | 30 µL/min/mg | > 50000 nM | 590 nM |  |  |  |  |  | 
c1cnc2[nH]cc(-c3nnc(NCc4ccncc4)o3)c2c1 |  | < 14 µL/min/mg |  |  | 350 nM | 37 µL/min/mg | 12000 nM | 110 nM |  |  |  |  |  | 
c1ccc(CNc2nnc(-c3c[nH]c4ncccc34)o2)cc1 |  | 31 µL/min/mg |  |  | 150 nM | 40 µL/min/mg | 780 nM | 24 nM |  |  |  |  |  | Ratio IC50 [26]: 6
Fc1ccc(CNc2nnc(-c3c[nH]c4ncccc34)o2)cc1 |  | 47 µL/min/mg |  |  | 98 nM | 58 µL/min/mg | 690 nM | 25 nM |  |  |  |  |  | Ratio IC50 [26]: 4

Further molecules by falling IC50 [12], results first:

solubility [8] | microsomal CLint [9] | IC50 [10] | IC50 [11] | IC50 [12] | microsomal CLint [13] | IC50 [14] | IC50 [15] | Cp(f) [17] | Cp(f) [18] | Compound | Remaining Ser53 phospho-MCM2 vs control [1] | Remaining phospho-MCM2 (% of control) [2] | IC50 [3] | other results
 | 23 µL/min/mg |  |  | 19000 nM | 66 µL/min/mg | > 50000 nM | 2300 nM |  |  | c1ccc(CNc2nnc(-c3nc4ccncc4s3)o2)cc1 |  |  |  | 
200 µg/mL (≈ 571 µM) | 27 µL/min/mg | 940 nM | > 50000 nM | 1900 nM | 45 µL/min/mg | 60 nM | 1.8 nM | 450 nM | 2000 nM | Fc1cnccc1[C@H](Nc1nnc(-c2c[nH]c3ncccc23)o1)C1CC1 | 24% | 62% | 5700 nM | bioavailability [19]: 14%; Vd [20]: 6.1 L/kg; MRT [21]: 1.4 h; clearance [22]: 75 mL/min/kg; Activity [16]: tde
 | 56 µL/min/mg |  |  | 1600 nM | 31 µL/min/mg | 71 nM | 1 nM |  |  | c1ccc([C@H](Nc2nnc(-c3c[nH]c4ncccc34)o2)C2CC2)cc1 |  |  |  | 
 | < 14 µL/min/mg | 880 nM | > 50000 nM | 750 nM | 34 µL/min/mg | 130 nM | 1.5 nM |  |  | Fc1ccccc1[C@H](Nc1nnc(-c2c[nH]c3ncncc23)o1)C1CC1 |  |  |  | 
200 µg/mL (≈ 571 µM) | 21 µL/min/mg | 120 nM | 7300 nM | 490 nM | 80 µL/min/mg | 51 nM | 0.69 nM | 70 nM | 1300 nM | Fc1ncccc1[C@H](Nc1nnc(-c2c[nH]c3ncccc23)o1)C1CC1 | 41% | 40% | 1800 nM | bioavailability [4]: 41%; Vd [5]: 5.9 L/kg; MRT [6]: 1.3 h; clearance [7]: 75 mL/min/kg
